# Reference: ChEMBL document CHEMBL1212766, “Dose escalation study of the safety, tolerability, and pharmacokinetics of nemonoxacin (TG-873870), a novel potent broad-spectrum nonfluorinated quinolone, in healthy volunteers” (Antimicrob Agents Chemother, 2010)
# Legend:
# Homo sapiens [1] = assay: Toxicity in healthy human assessed as occurrence of oral hypoesthesia at 250 […], po; assay type: organism-based; design: route oral; conditions: in vivo
# Streptococcus pneumoniae [2] = assay: Ratio of fCmax to MIC90 for Streptococcus pneumoniae; assay type: functional
# Procedure, shortened: (§1)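 Fasted healthy adults got a single oral 500 mg dose with 240 ml water. Plasma was sampled predose to 96 h and assayed by LC-MS/MS (5–5,000 ng/ml). Cmax was read from individual profiles, and AUC0-∞ came from linear trapezoid plus extrapolation. Free fraction was measured by ultrafiltration (30,000 MWCO) of 0.5 and 6 h plasma. Free exposure was divided by the isolate MIC90.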
# Homo sapiens [3] = assay: Toxicity in healthy human assessed as occurrence of headache at 25 […], po; assay type: organism-based; design: route oral; conditions: in vivo
# Homo sapiens [4] = assay: Toxicity in healthy human assessed as occurrence of nausea at 1500 […], po; assay type: organism-based; design: route oral; conditions: in vivo
# [5] = Terminal phase elimination half-life in healthy human at 125 […], po administered single dose; assay type: ADME, organism-based; design: route oral; conditions: in vivo
# Procedure, shortened: (§2)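 After one fasted oral dose (six healthy subjects per cohort), plasma was sampled from 0.5 to 96 h and assayed by LC-MS/MS (LLOQ 5 ng/ml). λz came from least-squares regression on at least the last three log-concentration points, and t1/2 = 0.693/λz. Values are means (SD).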
# Streptococcus pneumoniae [6] = assay: Ratio of fAUC to MIC90 for Streptococcus pneumoniae; assay type: functional; procedure, shortened: as §1
# [7] = Terminal phase elimination half-life in healthy human at 1000 mg, po administered single dose; conditions: in vivo
# [8] = Tmax in healthy human at 25 mg, po administered as single dose; conditions: in vivo
# Homo sapiens [9] = assay: Toxicity in healthy human assessed as occurrence of ear pain at 500 […], po; assay type: organism-based; design: route oral; conditions: in vivo
# Staphylococcus aureus [10] = assay: Ratio of fAUC to MIC90 for methicillin-resistant Staphylococcus aureus; assay type: functional; procedure, shortened: as §1
# Homo sapiens [11] = assay: Toxicity in healthy human assessed as occurrence of abdominal pain at 1000 […], po; assay type: organism-based, Abdomen; design: route oral; conditions: in vivo
# Procedure, shortened: (§3)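 Double-blind, placebo-controlled single ascending oral dose; two placebo and six active subjects per cohort. Adverse events were recorded throughout the dosing period and at follow-up, with confinement to 96 h after dosing. Results are reported as number and percentage of subjects with the event (n/N × 100).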
# Homo sapiens [12] = assay: Toxicity in healthy human assessed as occurrence of contact dermatitis at 25 […], po; assay type: organism-based; design: route oral; conditions: in vivo
# Procedure, shortened: (§4)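 Randomized, double-blind, placebo-controlled single ascending oral doses in healthy volunteers (cohorts of 6 active, 2 placebo; 25–1,500 mg). After a 10-h fast, dose given with 240 ml water; fasting continued 4 h. Subjects were confined to 96 h postdose. AEs were recorded throughout dosing and at follow-up, reported as number and percentage of subjects with events per treatment.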
# [13] = Cmax in healthy human at 25 mg, po administered as single dose; conditions: in vivo
# Homo sapiens [14] = assay: Toxicity in healthy human assessed as occurrence of oral hypoesthesia at 25 […], po; assay type: organism-based; design: route oral; conditions: in vivo
# [15] = Clearance in healthy human assessed as recovery of unchanged drug in urine at 1000 […], po administered as single dose; assay type: ADME, organism-based; design: route oral; conditions: read-out: Recovered in urine
# Procedure, shortened: (§5)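 Healthy volunteers, six on drug per cohort, fasted 10 h and given one oral dose with 240 ml water, then fasted 4 h more. Urine was pooled over intervals from 0-2 to 72-96 h and stored at about −70°C. Drug was measured by solid-phase extraction and LC-MS/MS (LLOQ 200 ng/ml), giving the percent of dose recovered unchanged. Values are means (SD).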
# Homo sapiens [16] = assay: Toxicity in healthy human assessed as occurrence of erythema at 250 […], po; assay type: organism-based; design: route oral; conditions: in vivo
# [17] = Terminal phase elimination half-life in healthy human at 1500 mg, po administered single dose; conditions: in vivo
# [18] = Tmax in healthy human at 50 mg, po administered as single dose; conditions: in vivo
# Streptococcus pneumoniae [19] = assay: Ratio of fCmax to MIC90 for penicillin-intermediate Streptococcus pneumoniae; assay type: functional; procedure, shortened: as §1
# Homo sapiens [20] = assay: Toxicity in healthy human assessed as occurrence of contact dermatitis at 125 […], po; assay type: organism-based; design: route oral; conditions: in vivo; procedure, shortened: as §4
# [21] = Renal clearance in healthy human at 25 mg, po administered as single dose; conditions: in vivo, read-out: CL_renal (converted)
# Streptococcus pneumoniae [22] = assay: Ratio of fCmax to MIC90 for penicillin-sensitive Streptococcus pneumoniae; assay type: functional; procedure, shortened: as §1
# Homo sapiens [23] = assay: Toxicity in healthy human assessed as occurrence of pustular rashes at 125 […], po; assay type: organism-based; design: route oral; conditions: in vivo
# Homo sapiens [24] = assay: Toxicity in healthy human assessed as occurrence of abdominal pain at 25 […], po; assay type: organism-based, Abdomen; design: route oral; conditions: in vivo; procedure, shortened: as §3
# Staphylococcus aureus [25] = assay: Antimicrobial activity against methicillin-resistant Staphylococcus aureus; assay type: functional
# Streptococcus pneumoniae [26] = assay: Ratio of fCmax to MIC90 for penicillin-resistant Streptococcus pneumoniae; assay type: functional; procedure, shortened: as §1
# Homo sapiens [27] = assay: Toxicity in healthy human assessed as occurrence of contact dermatitis at 1000 […], po; assay type: organism-based; design: route oral; conditions: in vivo; procedure, shortened: as §3
# Homo sapiens [28] = assay: Clearance in healthy human at 125 […], po administered as single dose; assay type: ADME, organism-based; design: route oral; conditions: in vivo
# Procedure, shortened: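 Randomized, double-blind, placebo-controlled single ascending oral dose in fasted healthy subjects (six on drug per cohort, with 240 ml water). Plasma sampled predose through 96 h and assayed by validated LC-MS/MS over 5–5,000 ng/ml. Oral clearance (CL_o) came from noncompartmental analysis, with AUC_0-∞ from linear trapezoids plus C_last/λz. Values are means (SD).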
# [29] = Cmax in healthy human at 500 mg, po administered as single dose; conditions: in vivo
# Homo sapiens [30] = assay: AUC (0 to infinity) in healthy human at 25 […], po administered as single dose; assay type: ADME, organism-based, Plasma; design: time infinity, route oral; conditions: in vivo
# Homo sapiens [31] = assay: Toxicity in healthy human assessed as occurrence of headache at 50 […], po; assay type: organism-based; design: route oral; conditions: in vivo
# Homo sapiens [32] = assay: AUC (0 to infinity) in healthy human at 250 […], po administered as single dose; assay type: ADME, organism-based, Plasma; design: time infinity, route oral; conditions: in vivo
# Homo sapiens [33] = assay: AUC (0 to infinity) in healthy human at 125 […], po administered as single dose; assay type: ADME, organism-based, Plasma; design: time infinity, route oral; conditions: in vivo
# Homo sapiens [34] = assay: Toxicity in healthy human assessed as occurrence of pustular rashes at 1000 […], po; assay type: organism-based; design: route oral; conditions: in vivo
# [35] = Cmax in healthy human at 1500 mg, po administered as single dose; conditions: in vivo
# [36] = Terminal phase elimination half-life in healthy human at 25 […], po administered single dose; assay type: ADME, organism-based; design: route oral; conditions: in vivo; procedure, shortened: as §2
# Homo sapiens [37] = assay: Toxicity in healthy human assessed as occurrence of contact dermatitis at 500 […], po; assay type: organism-based; design: route oral; conditions: in vivo
# Homo sapiens [38] = assay: Toxicity in healthy human assessed as occurrence of headache at 250 […], po; assay type: organism-based; design: route oral; conditions: in vivo
# Homo sapiens [39] = assay: Toxicity in healthy human assessed as occurrence of abdominal pain at 500 […], po; assay type: organism-based, Abdomen; design: route oral; conditions: in vivo; procedure, shortened: as §3
# [40] = Clearance in healthy human assessed as recovery of unchanged drug in urine at 50 […], po administered as single dose; assay type: ADME, organism-based; design: route oral; conditions: read-out: Recovered in urine; procedure, shortened: as §5
# Homo sapiens [41] = assay: Toxicity in healthy human assessed as occurrence of headache at 1000 […], po; assay type: organism-based; design: route oral; conditions: in vivo
compound,measurement,setting,value
COc1c(N2C[C@@H](C)C[C@H](N)C2)ccc2c(=O)c(C(=O)O)cn(C3CC3)c12 [NEMONOXACIN],Activity,Homo sapiens [1],0%
same,Ratio,Streptococcus pneumoniae [2],191
same,Activity,Homo sapiens [3],0%
same,Activity,Homo sapiens [4],17%
same,half-life,[5],11.1 h
same,Ratio,Streptococcus pneumoniae [6],1812
same,half-life,[7],16.4 h
same,Tmax,[8],0.92 h
same,Activity,Homo sapiens [9],0%
same,Ratio,Staphylococcus aureus [10],453
same,Activity,Homo sapiens [11],0%
same,Activity,Homo sapiens [12],50%
same,Cmax,[13],150 ng/mL
same,Activity,Homo sapiens [14],0%
same,dose excreted,[15],36.5%
same,Activity,Homo sapiens [16],0%
same,half-life,[17],13 h
same,Tmax,[18],1.08 h
same,Ratio,Streptococcus pneumoniae [19],191
same,Activity,Homo sapiens [20],33%
same,CL renal,[21],3 mL/min/kg
same,Ratio,Streptococcus pneumoniae [22],191
same,Activity,Homo sapiens [23],17%
same,Activity,Homo sapiens [24],0%
same,MIC90,Staphylococcus aureus [25],0.06 µg/mL
same,Ratio,Streptococcus pneumoniae [26],95
same,Activity,Homo sapiens [27],0%
same,CL,Homo sapiens [28],3.67 mL/min/kg
same,Cmax,[29],3410 ng/mL
same,AUC,Homo sapiens [30],1190 ng·h/mL
same,Activity,Homo sapiens [31],0%
same,AUC,Homo sapiens [32],15450 ng·h/mL
same,AUC,Homo sapiens [33],7670 ng·h/mL
same,Activity,Homo sapiens [34],0%
same,Cmax,[35],12100 ng/mL
same,half-life,[36],9.71 h
same,Activity,Homo sapiens [37],0%
same,Activity,Homo sapiens [38],0%
same,Activity,Homo sapiens [39],0%
same,dose excreted,[40],51.1%
same,Activity,Homo sapiens [41],17%
